# Screening results deposited in PubChem by Johns Hopkins Ion Channel Center.
# Rows were chosen to be rich in hits. Some 3.8% of all compounds tested hit in one or more screens of this group.
# KCNK9 inh: human KCNK9 channel inhibition | Q9NPC2 | B-score at 10 µM | actives 1.2% (n = 310,000) | HEK293 KCNK9, FluxOR thallium flux fluorescence; stronger effect = lower value;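 active = ratio B-score over 3 SD below the library mean, with starting fluorescence within 5 SD of its mean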;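 also: negative B-score means less thallium flux so channel inhibition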
# KCNK3 inh: human KCNK3 channel inhibition, primary screen | O14649 | CHO-KCNK3 thallium flux, FluxOR fluorescence; stronger effect = lower value | B-score at 10 µM | actives 0.84% (n = 340,000);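 active = B-score under library mean minus 4 SD, starting fluorescence ratio at most library mean plus 5 SD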;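 also: more negative B-score means stronger inhibition of thallium flux through KCNK3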
# Target sequence (O14649 whole entry, looked up): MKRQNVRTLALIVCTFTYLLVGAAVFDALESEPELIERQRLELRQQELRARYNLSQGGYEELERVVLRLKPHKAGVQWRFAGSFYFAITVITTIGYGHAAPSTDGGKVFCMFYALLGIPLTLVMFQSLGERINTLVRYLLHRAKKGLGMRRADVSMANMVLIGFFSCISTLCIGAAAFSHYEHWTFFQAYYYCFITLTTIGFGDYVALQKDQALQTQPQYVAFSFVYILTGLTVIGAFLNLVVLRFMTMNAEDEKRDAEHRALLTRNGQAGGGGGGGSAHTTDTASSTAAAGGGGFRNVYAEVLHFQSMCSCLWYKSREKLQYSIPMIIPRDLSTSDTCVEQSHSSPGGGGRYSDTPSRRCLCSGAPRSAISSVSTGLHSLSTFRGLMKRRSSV
# KCNQ1 pot: potentiates or activates the human KCNQ1 potassium channel | CHO-K1 KCNQ1, thallium flux FluxOR fluorescence; stronger effect = higher value | B-score at 10 µM | actives 0.35% (n = 310,000) | AID 2648;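 active = fluorescence ratio B-score, a plate-corrected score, at least three library SD, with initial intensity B-score within 5 SD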
#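 System: CHO-K1 cells stably expressing KCNQ1 / Medium: assay buffer for compound exposure, DMSO matched across wells / Reagent: thallium- and potassium-containing depolarizing buffer / Compound: one concentration, matched DMSO / Incubation: 20 min compound pretreatment at room temperature / Measured by: kinetic FluxOR fluorescence, 10 s baseline plus 110 s post-stimulus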
# KCNQ1 block: human KCNQ1 channel inhibition; P51787; CHO-K1 KCNQ1, FluxOR thallium flux fluorescence; stronger effect = higher value; B-score at 10 µM; actives 1.3% (n = 310,000); AID 2642;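 active = compounds whose thallium flux B-score, printed positive for inhibition, exceeds three library SD while starting fluorescence stays within three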;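 also: channel opened by potassium depolarization with thallium stimulus after 20 min compound exposure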
# hERG protect: shields human hERG channel from block by proarrhythmic agents | activation (rescue from dofetilide block), less the hit threshold, % at 10 µM | Q12809 | actives 0.51% (n = 310,000) | CHO-hERG, FluxOR thallium flux, dofetilide IC70 present;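 active = activation above the mean of controls blocked by dofetilide plus 5 SD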;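 also: thallium influx through hERG after potassium depolarization seen as dye fluorescence rise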
# Kir21 inh: blocks the mouse Kir2.1 inward-rectifier potassium channel | P35561 | HEK293-Kir2.1, FluxOR thallium flux fluorescence; stronger effect = lower value | B-score at 10 µM | actives 0.85% (n = 310,000) | AID 1672;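 active = fluorescence ratio B-score at or below minus 3 SD of library scores, with starting-brightness B-score within 2 SD, cut at about -4.2 in these data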;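 also: channel flux triggered by added potassium and thallium sulfate stimulus; B-score of peak minus minimum fluorescence over baseline after thallium stimulus; more negative B-score means stronger Kir2.1 block with less thallium influx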
# Numbers stand for hits; 0 = inactive; - = no result shown.
SMILES,KCNK9 inh,KCNK3 inh,KCNQ1 pot,KCNQ1 block,hERG protect,Kir21 inh
C=CCOC(=O)C1=C(C)NC(SCC(N)=O)=C(C#N)C1c1ccc(C)cc1 (stereo not given),0,0,0,0,0,0
COC(=O)c1sccc1NC(=O)c1cc2c(s1)CCCC2,-6.73,0,0,0,0,0
CCCN(CCC)c1nc2ccccc2nc1C(C#N)C(=O)OC(C)COC (stereo not given),0,-,0,8,0,0
O=C(NCCc1ccc(F)cc1)c1ccc(Cl)c(S(=O)(=O)N2CCOCC2)c1,-,0,-,-,-,-
Cn1nc(C(C)(C)C)c([N+](=O)[O-])c1C(=O)Nc1ccccc1,0,0,0,0,0,0
CCc1nc(C)cn1S(=O)(=O)c1cc(C)c(OC)cc1C,0,0,0,0,0,-5.2
O=C(Nc1nnc(-c2ccccc2)o1)c1ccc(Cl)cc1,0,0,11,0,0,0
Cc1cccc(-c2n[nH]c(=S)n2/N=C/c2cccs2)c1,0,0,9,0,0,0
CCOC(=O)c1c(NC(=O)CSc2nnc(-c3ccc(C)cc3)o2)sc(C(C)=O)c1C,-,-10,-,-,-,-
CCN(C(=O)CSc1nc2ccccc2c(=O)n1-c1ccccc1F)C1CCS(=O)(=O)C1 (stereo not given),-,-11,-,-,-,-
COc1nnc(-c2ccc(N3CCOCC3)c(NC(=O)C3CCCCC3)c2)c2ccccc12,0,0,0,0,0,0
Cn1cc(S(=O)(=O)NC[C@H]2O[C@@H](n3cnc4c(N)ncnc43)[C@H](O)[C@@H]2O)cn1,-,0,-,-,-,-
COc1ccc(Nc2c3c(nc4ccccc24)CCC3)cc1,0,0,0,0,0,-12
CC(C)CN(C(=O)COC(=O)Cc1cccc2ccccc12)c1c(N)n(Cc2ccccc2)c(=O)[nH]c1=O,0,0,0,0,0,0
COc1ccc(NS(=O)(=O)c2cccc3nsnc23)cc1OC,0,0,0,0,0,0
CCN(CC)C(=O)[C@H]1CC(CC(=O)NCCN2CCOCC2)C(=O)N2CCc3c([nH]c4ccccc34)[C@]12C (stereo not given in full),-,0,-,-,-,-
c1ccc2c(c1)OC(CCCN1CCCCC1)c1ccccc1S2 (stereo not given),0,0,0,0,0,-5.8
CN(C(=O)c1cccc(NC(=O)Cc2cccc(NC(=O)C3CCCN(C(=O)C4CCC4)C3)c2)c1)C1CCC1 (stereo not given),-,0,-,-,-,-
CCOC(=O)c1cnc2c(OC)cccc2c1Oc1ccccc1,0,0,0,0,0,-7.9
Cc1ccc(/C=C/C(=O)c2ccccc2O)cc1,0,0,0,0,0,0
CCn1c(Cc2ccc(OC)cc2)nc2ccccc21,0,0,0,0,0,0
COc1cc(/C=C/C(=O)OCC(=O)NC2CCCCCCC2)ccc1O,-,0,-,-,-,-
NC(=O)c1ccccc1NC(=O)/C=C/C(=O)O,0,0,0,0,15,0
COC(=O)c1c(NC(=O)C(=O)NCC2CCCO2)sc2c1CC(C)(C)OC2 (stereo not given),0,0,0,0,0,0
O=C(c1ccccc1)c1ccc(OCC(O)CNCc2ccc(Cl)cc2)cc1 (stereo not given),0,0,0,0,0,-4.67
SMILES,KCNK9 inh,KCNK3 inh,KCNQ1 pot,KCNQ1 block,hERG protect,Kir21 inh
CCCCC1(Cc2ccc([N+](=O)[O-])cc2)C(=O)N(c2ccccc2)N(c2ccccc2)C1=O,0,0,0,8,0,0
C/C(=C\C(=O)c1ccncc1)Nc1ccccc1O,0,0,0,0,5.7,0
CN1CC=C2C(C#N)=C(N)C(C#N)(C#N)[C@H](c3cccc(Cl)c3)C2C1 (stereo not given in full),0,0,0,8,0,0
CCOc1ccccc1OCCCCCc1c(C)n[nH]c1C,0,0,0,0,0,-4.8
CC1CC(C)(C)CC2(C1)NC(=O)N(CC(=O)OCC(=O)Nc1cc(S(=O)(=O)N3CCCCC3)ccc1Cl)C2=O (stereo not given),-,0,-,-,-,-
COc1ccc(/C=C2/CCC(CN3CCOCC3)C2=O)cc1 (stereo not given),-,0,-,-,-,-
O=c1c2c(-c3ccc([N+](=O)[O-])cc3)ccnc2[nH]n1-c1ccccc1,0,0,0,0,0,0
O=C1/C(=C/c2cccc(F)c2)Oc2cc(O)ccc21,0,0,0,14,0,0
